In ChEMBL document CHEMBL3739360, “Indoline Amide Glucosides from Portulaca oleracea: Isolation, Structure, and DPPH Radical Scavenging Activity” (J Nat Prod, 2015):

How the values were obtained:
[1] = Antioxidant activity assessed as DPPH radical scavenging activity after 30 mins by plate reader analysis; format: physicochemical; details: for Activity: 0.5 h
Method in brief: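 DPPH radical (150 μM in MeOH, 180 μL) mixed with 20 μL compound in water (solutions 62.5–1000 μM); 30 min, room temperature, dark; absorbance 490 nm. Sample-only blanks in MeOH; water+DPPH and water+MeOH references. Vitamin C as positive control. Scavenging % from corrected absorbances; EC50 by nonlinear regression; triplicate, mean ± SD.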

[2] = Potency index, ratio of vitamin C EC50 to compound EC50 for DPPH radical scavenging activity

SMILES | EC50 [1] [µM] | Activity [1] | Ratio EC50 [2]
COc1cc(/C=C/C(=O)N2c3cc(O[C@@H]4O[C@H](CO)[C@@H](O)[C@H](O)[C@H]4O)c(O)cc3C[C@H]2C(=O)O)ccc1O | 35.1 | Dose-dependent effect | –
O=C(O)[C@@H]1Cc2cc(O)c(O[C@@H]3O[C@H](CO[C@@H]4O[C@H](CO)[C@@H](O)[C@H](O)[C@H]4O)[C@@H](O)[C@H](O)[C@H]3O)cc2N1C(=O)/C=C/c1ccc(O[C@@H]2O[C@H](CO)[C@@H](O)[C@H](O)[C@H]2O)cc1 | 43.5 | Dose-dependent effect | –
O=C(O)[C@@H]1Cc2cc(O)c(O[C@@H]3O[C@H](CO)[C@@H](O)[C@H](O)[C@H]3O)cc2N1C(=O)/C=C/c1ccc(O[C@@H]2O[C@H](CO)[C@@H](O)[C@H](O)[C@H]2O)cc1 | 38.3 | Dose-dependent effect | –
COc1cc(/C=C/C(=O)N2c3cc(O[C@@H]4O[C@H](CO[C@@H]5O[C@H](CO)[C@@H](O)[C@H](O)[C@H]5O)[C@@H](O)[C@H](O)[C@H]4O)c(O)cc3C[C@H]2C(=O)O)ccc1O[C@@H]1O[C@H](CO)[C@@H](O)[C@H](O)[C@H]1O | 40.9 | Dose-dependent effect | –
O=C(O)[C@@H]1Cc2cc(O)c(O[C@@H]3O[C@H](CO)[C@@H](O)[C@H](O)[C@H]3O)cc2N1C(=O)/C=C/c1ccc(O)cc1 | 35.1 | Dose-dependent effect | –
O=C1O[C@H]([C@@H](O)CO)C(O)=C1O [ASCORBIC ACID] | 30.2 | – | –

Second part, led by results:

EC50 [1] [µM] | Activity [1] | SMILES | Ratio EC50 [2]
35.4 | Dose-dependent effect | COc1cc(/C=C/C(=O)OC[C@H]2O[C@@H](OC[C@H]3O[C@@H](Oc4cc5c(cc4O)C[C@@H](C(=O)O)N5C(=O)/C=C/c4ccc(O)cc4)[C@H](O)[C@@H](O)[C@@H]3O)[C@H](O)[C@@H](O)[C@@H]2O)ccc1O | –
34.6 | Dose-dependent effect | COc1cc(/C=C/C(=O)N2c3cc(O[C@@H]4O[C@H](CO)[C@@H](O)[C@H](O)[C@H]4O)c(O)cc3C[C@H]2C(=O)O)ccc1O[C@@H]1O[C@H](CO)[C@@H](O)[C@H](O)[C@H]1O | –
29.1 | Dose-dependent effect | COc1cc(/C=C/C(=O)O[C@H]2[C@H](OC[C@H]3O[C@@H](Oc4cc5c(cc4O)C[C@@H](C(=O)O)N5C(=O)/C=C/c4ccc(O)cc4)[C@H](O)[C@@H](O)[C@@H]3O)O[C@H](CO)[C@@H](O)[C@@H]2O)ccc1O | –
16.1 | Dose-dependent effect | COc1cc(/C=C/C(=O)N2c3cc(O[C@@H]4O[C@H](CO[C@@H]5O[C@H](CO)[C@@H](O)[C@H](O)[C@H]5OC(=O)/C=C/c5ccc(O)c(O)c5)[C@@H](O)[C@H](O)[C@H]4O)c(O)cc3C[C@H]2C(=O)O)ccc1O | 2
42.9 | Dose-dependent effect | O=C(O)[C@@H]1Cc2cc(O)c(O[C@@H]3O[C@H](CO[C@@H]4O[C@H](CO)[C@@H](O)[C@H](O)[C@H]4O)[C@@H](O)[C@H](O)[C@H]3O)cc2N1C(=O)/C=C/c1ccc(O)cc1 | –
27.6 | Dose-dependent effect | COc1cc(/C=C/C(=O)O[C@H]2[C@H](OC[C@H]3O[C@@H](Oc4cc5c(cc4O)C[C@@H](C(=O)O)N5C(=O)/C=C/c4ccc(O)c(OC)c4)[C@H](O)[C@@H](O)[C@@H]3O)O[C@H](CO)[C@@H](O)[C@@H]2O)ccc1O | –
40.1 | Dose-dependent effect | COc1cc(/C=C/C(=O)N2c3cc(O[C@@H]4O[C@H](CO[C@@H]5O[C@H](CO)[C@@H](O)[C@H](O)[C@H]5O)[C@@H](O)[C@H](O)[C@H]4O)c(O)cc3C[C@H]2C(=O)O)ccc1O | –
15.3 | Dose-dependent effect | O=C(/C=C/c1ccc(O)c(O)c1)O[C@H]1[C@H](OC[C@H]2O[C@@H](Oc3cc4c(cc3O)C[C@@H](C(=O)O)N4C(=O)/C=C/c3ccc(O)cc3)[C@H](O)[C@@H](O)[C@@H]2O)O[C@H](CO)[C@@H](O)[C@@H]1O | 2
31.6 | Dose-dependent effect | COc1cc(/C=C/C(=O)O[C@H]2[C@H](OC[C@H]3O[C@@H](Oc4cc5c(cc4O)C[C@@H](C(=O)O)N5C(=O)/C=C/c4ccc(O[C@@H]5O[C@H](CO)[C@@H](O)[C@H](O)[C@H]5O)cc4)[C@H](O)[C@@H](O)[C@@H]3O)O[C@H](CO)[C@@H](O)[C@@H]2O)ccc1O | –
